Assays:
[1] = target: Bifunctional dihydrofolate reductase-thymidylate synthase (Plasmodium falciparum K1, UniProt P13922, C59R/I164L/S108N); experiment: Inhibitory activity against triple mutant dihydrofolate reductase (C59R S108N I164L DHFR)
[2] = target: Bifunctional dihydrofolate reductase-thymidylate synthase (Plasmodium falciparum K1, UniProt P13922, C59R/I164L/N51I/S108N); experiment: Inhibitory activity against quadruple mutant dihydrofolate reductase (N51I C59R S108N I164L DHFR)
[3] = target: Bifunctional dihydrofolate reductase-thymidylate synthase (Plasmodium falciparum K1) (UniProt P13922); experiment: Inhibitory activity against quadruple mutant dihydrofolate reductase (N51I C59R S108N I164L DHFR), relative to trimethoprim
Chain of Bifunctional dihydrofolate reductase-thymidylate synthase (Plasmodium falciparum K1) (P13922 whole entry, looked up): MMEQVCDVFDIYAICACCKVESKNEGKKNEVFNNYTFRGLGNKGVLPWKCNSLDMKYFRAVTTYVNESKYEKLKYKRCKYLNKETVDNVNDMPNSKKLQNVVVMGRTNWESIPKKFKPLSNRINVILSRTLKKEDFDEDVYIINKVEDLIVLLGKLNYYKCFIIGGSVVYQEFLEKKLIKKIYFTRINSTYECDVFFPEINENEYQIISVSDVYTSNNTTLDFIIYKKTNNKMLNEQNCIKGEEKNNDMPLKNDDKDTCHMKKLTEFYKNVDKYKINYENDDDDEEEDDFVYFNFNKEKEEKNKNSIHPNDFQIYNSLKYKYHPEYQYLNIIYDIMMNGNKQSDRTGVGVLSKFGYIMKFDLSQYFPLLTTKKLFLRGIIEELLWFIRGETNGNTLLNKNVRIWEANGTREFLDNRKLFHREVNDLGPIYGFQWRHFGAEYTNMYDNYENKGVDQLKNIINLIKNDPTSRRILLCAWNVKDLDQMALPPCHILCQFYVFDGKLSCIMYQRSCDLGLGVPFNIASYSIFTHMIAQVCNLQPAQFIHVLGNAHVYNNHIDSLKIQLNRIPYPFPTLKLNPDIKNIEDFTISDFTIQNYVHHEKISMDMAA
Method in brief: (§1)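 Wild-type and mutant P. falciparum DHFR expressed in E. coli BL21(DE3)pLysS. Ki calculated assuming inhibitors compete with substrate at the active site.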

[4] = target: Bifunctional dihydrofolate reductase-thymidylate synthase (Plasmodium falciparum K1) (UniProt P13922); experiment: Inhibitory activity against wild-type dihydrofolate reductase (S108N DHFR), relative to trimethoprim; method in brief: as §1
[5] = target: Bifunctional dihydrofolate reductase-thymidylate synthase (Plasmodium falciparum K1, UniProt P13922); experiment: Inhibitory activity against double mutant dihydrofolate reductase (C59R+S108N DHFR)
Chain of Bifunctional dihydrofolate reductase-thymidylate synthase (Plasmodium falciparum K1, UniProt P13922) (P13922 whole entry): as the sequence (P13922 whole entry, looked up) above

[6] = target: Bifunctional dihydrofolate reductase-thymidylate synthase (Plasmodium falciparum K1) (UniProt P13922); experiment: Inhibitory activity against triple mutant dihydrofolate reductase (C59R S108N I164L DHFR), relative to trimethoprim; method in brief: as §1
[7] = target: Bifunctional dihydrofolate reductase-thymidylate synthase (Plasmodium falciparum K1) (UniProt P13922); experiment: Inhibitory activity against double mutant dihydrofolate reductase (C59R S108N DHFR), relative to trimethoprim; method in brief: as §1

Chain of Bifunctional dihydrofolate reductase-thymidylate synthase (Plasmodium falciparum K1, UniProt P13922, C59R/I164L/S108N) (P13922 whole entry, looked up, stated change not applied): as the sequence (P13922 whole entry, looked up) above
Chain of Bifunctional dihydrofolate reductase-thymidylate synthase (Plasmodium falciparum K1, UniProt P13922, C59R/I164L/N51I/S108N) (P13922 whole entry, looked up, stated change not applied): as the sequence (P13922 whole entry, looked up) above

| SMILES | Ki [1] [µM] | Ki [2] [µM] | Relative activity [3] | Relative activity [4] | Ki [5] [µM] | Relative activity [6] | Relative activity [7] |
| --- | --- | --- | --- | --- | --- | --- | --- |
| COc1ccc(Cc2cnc(N)nc2N)cc1OCc1ccccc1 | 0.63 | 1.13 | 0.2 | 0.7 | 0.143 | 0.11 | 0.6 |
| CCCOc1cc(Cc2c(N)nc(N)nc2CC)ccc1OCc1cc(OC)c(OC)c(OC)c1 | 0.154 | 0.693 | 0.1 | 0.17 | 0.0487 | 0.03 | 0.2 |
| CCc1nc(N)nc(N)c1Cc1ccc(OCc2ccccc2)c(OC)c1 | 3.74 | 0.733 | 0.11 | 0.3 | 0.0601 | 0.66 | 0.25 |
| CCOc1cc(Cc2cnc(N)nc2N)ccc1OCCCc1ccccc1 | 0.374 | 0.525 | 0.08 | 0.1 | 0.0106 | 0.06 | 0.08 |
| CCOc1cc(Cc2cnc(N)nc2N)ccc1OCCCOc1ccccc1 | 0.166 | 0.77 | 0.12 | 0.06 | 0.0477 | 0.03 | 0.2 |
| CCCCCOc1ccc(Cc2cnc(N)nc2N)cc1 | 0.539 | 0.915 | 0.1 | 0.8 | 0.137 | 0.1 | 0.6 |
| CCCCCOc1cc(Cc2cnc(N)nc2N)ccc1OC | 0.253 | 0.444 | 0.1 | 0.2 | 0.135 | 0.04 | 0.5 |
| COc1cc(Cc2c(C)nc(N)nc2N)ccc1OCc1ccccc1 | 0.0663 | 0.0934 | 0.01 | 0.3 | 0.0895 | 0.01 | 0.4 |
| COc1cc(Cc2cnc(N)nc2N)ccc1OCCCOc1ccccc1 | 0.257 | 0.606 | 0.09 | 0.19 | 0.0371 | 0.05 | 0.15 |
| CCCCCCCOc1cc(Cc2cnc(N)nc2N)ccc1OC | 0.292 | 0.445 | 0.1 | 0.3 | 0.104 | 0.05 | 0.4 |
| Nc1ncc(Cc2ccc(OCCCOCCCOc3ccccc3)cc2)c(N)n1 | 0.264 | 1.59 | 0.24 | 0.68 | 0.108 | 0.05 | 0.45 |
| CCCOc1ccc(Cc2cnc(N)nc2N)cc1 | 1.09 | 1.52 | 0.2 | 1.5 | 0.211 | 0.2 | 0.9 |
| Nc1ncc(Cc2ccc(OCCCc3ccccc3)cc2)c(N)n1 | 3.04 | 0.801 | 0.12 | 0.57 | 0.0581 | 0.54 | 0.44 |
| COc1ccc(Cc2cnc(N)nc2N)cc1 | 3.96 | 20.5 | 3.1 | 2.3 | 0.464 | 0.7 | 1.9 |
| COc1cc(Cc2cnc(N)nc2N)ccc1OCc1cc(OC)c(OC)c(OC)c1 | 0.0476 | 0.124 | – | – | – | – | – |
| CCCCCCCOc1ccc(Cc2cnc(N)nc2N)cc1 | 2.21 | 1.38 | 0.2 | 1.7 | 0.196 | 0.4 | 0.8 |
| COc1ccc(Cc2cnc(N)nc2N)cc1OC [DIAVERIDINE] | 2.65 | 13.9 | 2.1 | 1.1 | 0.235 | 0.5 | 1 |
| CCOc1ccc(Cc2cnc(N)nc2N)cc1OC | 3.54 | 11.8 | 1.8 | 1.5 | 0.187 | 0.6 | 0.8 |
| CCCCOc1cc(Cc2cnc(N)nc2N)ccc1OC | 0.772 | 1.03 | 0.2 | 0.2 | 0.194 | 0.1 | 0.8 |
| CCOc1cc(Cc2cnc(N)nc2N)ccc1OCCCOCCCOc1ccccc1 | 0.314 | 0.937 | 0.14 | 0.22 | 0.0469 | 0.06 | 0.19 |
| CCCCCOc1ccc(Cc2cnc(N)nc2N)cc1OCC | 1.16 | 0.902 | 0.1 | 0.1 | 0.0466 | 0.2 | 0.2 |
| Nc1ncc(Cc2ccc(OCCCOc3ccccc3)cc2)c(N)n1 | 0.471 | 2.26 | 0.34 | 0.63 | 0.17 | 0.08 | 0.7 |
| CCCOc1cc(Cc2cnc(N)nc2N)ccc1OC | 0.144 | 0.92 | 0.1 | 0.2 | 0.0521 | 0.03 | 0.2 |
| COc1cc(Cc2cnc(N)nc2N)ccc1OCCCc1ccccc1 | 3.1 | 1.12 | 0.17 | 0.17 | – | 0.54 | 0.33 |
| COc1cc(Cc2cnc(N)nc2N)ccc1OCCCOCCCOc1ccccc1 | 0.425 | 2.19 | 0.33 | 0.18 | 0.153 | 0.07 | 0.63 |
